Compound activity deposited in PubChem by several laboratories.
FLuc inh counter = firefly luciferase enzyme inhibitors, primary screen, artefact control for luciferase-based inhibitor screens, biochemical, luminescence, ATPLite | 10 min | inhibition, % at 10 µM | AID 1006, 2008 | actives 1.5% (n = 200,000);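 active means inhibition above about 50% when tested at 10 µM, limit read from the data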
Target sequence (P08659 whole entry, looked up): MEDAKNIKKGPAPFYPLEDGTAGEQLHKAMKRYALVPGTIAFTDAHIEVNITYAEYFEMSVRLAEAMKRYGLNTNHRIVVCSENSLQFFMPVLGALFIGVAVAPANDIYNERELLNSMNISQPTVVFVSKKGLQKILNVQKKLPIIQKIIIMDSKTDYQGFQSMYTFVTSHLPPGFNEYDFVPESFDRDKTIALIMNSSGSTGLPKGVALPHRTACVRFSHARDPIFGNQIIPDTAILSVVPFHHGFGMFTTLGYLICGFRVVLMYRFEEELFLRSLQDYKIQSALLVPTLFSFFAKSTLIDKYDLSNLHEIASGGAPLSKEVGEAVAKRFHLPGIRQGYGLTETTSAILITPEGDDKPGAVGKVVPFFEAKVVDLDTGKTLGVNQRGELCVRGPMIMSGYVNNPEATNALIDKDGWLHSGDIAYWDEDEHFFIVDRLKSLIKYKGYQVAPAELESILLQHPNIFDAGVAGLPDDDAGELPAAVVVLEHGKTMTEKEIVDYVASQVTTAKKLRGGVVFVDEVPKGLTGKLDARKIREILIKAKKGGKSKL
FLuc stim CS = FLuc activators, initial screening, artefact control for FLuc-dependent activation tests, biochemical, ATPlite luminescence. AID 1027, 2008. Luciferin 4-monooxygenase (Photinus pyralis), P08659. ATPlite luciferase biochemical, 10 min; 0 = ATP-free wells, 1 = DMSO control. 200,000 tested, under 10 active. activation factor at 10 µM;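 active means luciferase activation factor, scaled between plate controls, of at least 2 with compound at 10 µM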
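System: Luciferase/luciferin detection reagent, cell-free biochemical luciferase assay | Medium: PBS buffer for ATP | Dosing: Test compounds dosed from 2 mM stocks in 100% DMSO | Timing: 10 min at ambient temperature | Signal: Luminescence measurement of luciferase light output | Evaluation: Luciferase activation, seen as luminescence increase over controls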
APP 5'UTR act = activators of APP 5'UTR luciferase reporter, primary screen, SH-SY5Y cells; actives 1% (n = 190,000); SH-SY5Y APP 5'UTR luciferase reporter, luminescence; zero percent = DMSO vehicle wells; activation, % at 2 µM; AID 1276, 2008;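 active means activation above a set limit, based on mean plus 3 SD of controls, cut at about 140% in these data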
STAT1 act = STAT1 signaling activators, primary screen, cell-based, HTS, luciferase reporter. NIH 3T3 STAT1-luciferase reporter, IFN-gamma, luminescence; 100% = IFN-gamma alone, no compound. activation (% of control), % at 5.5 µM. actives 2.6% (n = 200,000). AID 932, 2007;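 active means activation above the screen-wide mean activation plus 3 SD, cut at about 130% in these data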;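 further: raw ratio to IFN-gamma control signal so 100% means no change and 0% no light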
NF-kB neuron act = activators of NF-kB expression in neurons, primary screen, cell-based, HTS; human neuronal cells, NF-kB reporter expression; hits give high values; actives 1.6% (n = 190,000); fold change at 12.5 µM; in the data active means fold change above about 3.3
Active calls of the source: *; . = not tested or not shown. This is a sample that favours compounds with a hit; in the whole collection about 4.1% have one here.

SMILES	FLuc inh counter	FLuc stim CS	APP 5'UTR act	STAT1 act	NF-kB neuron act
CC(C)(C)c1csc(NC(=O)Nc2ccccc2)n1	45.8	0.5	129.1	136.5*	4.94*
CCOc1ccc(C2=Nn3c(nnc3-c3ccccc3OC)SC2)cc1	-2.2	1	-94.9	114.3	2.43
O=c1c2cccc3c2c(nn1CN1CCOCC1)-c1ccccc1-3	-3.7	1	-11.1	118.2	1.19
O/N=C/c1cn(-c2ccccc2)nc1-c1ccc2c(c1)OCCO2	-4.4	1	4.5	104.1	1.14
Cc1ccc2nc(-c3sc4nc(C)ccc4c3N)[nH]c2c1	62.0*	0.4	113.7	117.6	5.92*
Cc1ccc(NC(=O)CCn2nnc3ccccc32)c(C)c1	-9.0	1.1	16.9	111.9	2.45
O=C(/C=C/c1c[nH]c2ccccc12)c1ccccc1	25.7	0.7	116.8	135.8*	9.87*
Cc1cc(N2C(=O)C(O)=C(C(=O)c3ccc(C)o3)C2c2cccs2)no1 (stereo not drawn)	-2.9	1	-6.9	94.1	1.11
CCOc1cc(/C=C/c2cc(C(=O)O)c3ccccc3n2)ccc1OC	85.8*	0.1	3.6	106.9	1.85
COc1ccc(C2NC(c3ccc(OC)cc3OC)C(C)C(=O)C2C)c(OC)c1 (stereo not drawn)	-8.3	1.1	-8.2	103.1	0.84
Cc1ccc(C2=NN(C(=S)Nc3ccccc3)C(c3ccco3)C2)cc1 (stereo not drawn)	-4.8	1	89.0	134.3*	2.78
CCOC(=O)C1CCCN(C(=O)c2cc3c(=O)n4cccc(C)c4nc3n2C)C1 (stereo not drawn)	.	.	-9.5	95.7	.
O=C1c2ccccc2C(=O)N1CCOc1ccccc1	.	.	10.5	135.2*	.
Cc1ccsc1/C=N/NC(=O)c1ccc(-n2cccc2)cc1	1.0	1	28.0	128.7*	1.71
CC(=O)NCCN=Cc1sc2ccccc2c1O	-2.4	1	15.7	109.7	1.09
COC(=O)Cn1c(O)c(N=NC(=O)c2ccc3c(c2)OCO3)c2ccccc21	75.6*	0.2	18.2	97.3	1.69
CCOC(=O)C1CCCN(C(=O)c2cc(-c3ccccc3)nc3ccccc23)C1 (stereo not drawn)	1.1	1	-0.5	86.9	1.09
COc1nc(-c2ccccc2)ccc1-c1noc(-c2cccs2)n1	.	.	32.6	106.5	.
CCCSc1nsc(NC(=O)c2cccnc2OCC)n1	0.4	1	-2.3	111.3	1.43
CCS(=O)(=O)c1ccc2c(c1)N(S(C)(=O)=O)CC(C(=O)NN)O2 (stereo not drawn)	-7.1	1.1	5.7	99.7	0.9
CCOC(=O)Cc1c(C)nc2c(-c3ccc(Cl)cc3)cnn2c1C	-0.8	1	-5.3	106.5	1.16
CCCCSc1nsc(NC(C)=O)n1	5.8	0.9	141.7*	127.1	3.21
O=C(NCCN1C(=O)S/C(=C\c2cccnc2)C1=O)C1=NN(c2ccccc2)C(=O)CC1	-6.6	1.1	20.1	101.9	0.96
CN(C)S(=O)(=O)c1ccc(Cl)c(NC(=O)c2ccncc2)c1	-7.3	1.1	4.0	99.8	1.42
C/C(=N\Nc1cccc2cccnc12)c1ccc(C)cc1	61.9*	0.4	136.7*	136.8*	4.24*
SMILES	FLuc inh counter	FLuc stim CS	APP 5'UTR act	STAT1 act	NF-kB neuron act
Cc1ccc(C(=O)Cn2nnc3ccccc32)cc1	16.8	0.8	103.7	119.2	3.34*
c1ccc(-c2noc(-c3cccnc3)n2)nc1	31.0	0.7	75.0	128.8*	1.84
Brc1ccccc1-c1nnc(SCc2nc3ccccc3s2)o1	19.3	0.8	81.1	135.6*	1.2
Cn1c(CCc2ccc(N)cc2)nc2ccccc21	54.6*	0.5	130.8	127.8	2.6
O=C1/C(=C\c2ccc3c(c2)OCO3)CCC/C1=C/c1ccc2c(c1)OCO2	1.5	1	-1.8	101.8	1.24
O=S(=O)(c1ccc(F)cc1)N1CCN(Cc2ccccn2)CC1	-7.0	1.1	5.9	102.1	1.15
Cc1ccc(-c2cc(=O)c3cc(C)ccc3[nH]2)cc1	93.3*	0.1	114.8	146.4*	5.8*
COc1ccc(-c2nc3ccccc3s2)cc1	92.4*	0.1	169.3*	33.2	3.25
O=c1c2sc(-c3ccccc3)cc2nc2n1CCC2	54.8*	0.5	125.1	106.5	3.9*
CCN(CC)CCn1nc2c3c(cccc3c1=O)-c1ccccc1-2	5.9	0.9	-67.7	230.0*	1.33
COc1cccc(C=Nc2cccc3c(=O)[nH][nH]c(=O)c23)c1O	80.3*	0.2	12.4	106.8	1.54
CCOc1ccc2nc(SCC(=O)c3cccs3)sc2c1	-1.4	1	81.9	130.8*	4.38*
COc1ccc(/C=C2/CCc3ccccc3C2=O)cc1OC	33.2	0.7	100.8	97.9	3.43*
CCN(CC)CCNC(=O)c1cn(-c2ccccc2)nc1-c1cccs1	-2.8	1	-9.1	101.0	0.87
Clc1ccccc1-c1nnc(-c2ccccc2Cl)o1	40.7	0.6	114.0	122.2	3.4*
O=C(COc1ccc(S(=O)(=O)N2CCCC2)cc1)NCC1CCCO1 (stereo not drawn)	-4.5	1	17.2	94.0	1.06
C/C(=N\NC(=O)c1cccs1)c1ccc2c(c1)OCO2	12.2	0.9	28.8	122.6	2.05
O=C(Nc1ccc2c(c1)OCCO2)c1ccc(Br)o1	81.9*	0.2	136.0*	125.3	4.87*
CN(C)C=Nc1ncc2c3ccccc3n(CCN(C)C)c2c1C#N	-4.7	1	-0.3	108.0	0.97
O=c1c2ccccc2nnn1COc1cccc2ccccc12	0.5	1	49.3	129.7*	2.13
COc1ccc(-c2nc3ccc(N4CCN(C)CC4)cc3c(=O)[nH]2)cc1	3.0	1	2.6	129.5*	1.57
Cc1ccc(/C(N)=N/OC(=O)Cc2cccc3ccccc23)cc1	-3.4	1	11.6	94.3	1.23
CCOC(=O)N(NC(=O)C(O)(CC(C)C)CC(C)C)c1ccccc1	-1.4	1	-10.3	90.0	1.19
CCNC(=O)CN(c1ccc(CC)cc1)S(C)(=O)=O	-9.1	1.1	-5.9	99.9	1.02
Cc1cc(NC(=O)c2cccc(F)c2)ncc1NC(=O)c1ccco1	11.8	0.9	139.5*	117.8	3.64*
Cc1cc(N/N=C/c2ccncc2)nc2ccccc12	22.6	0.8	97.9	147.2*	0.93
CC(=O)Oc1ccc(C)cc1-n1nc2ccccc2n1	-0.1	1	104.5	115.4	3.49*
CS(=O)(=O)N1CCN(C(=O)c2cc(-c3ccccc3)nc3ccccc23)CC1	10.7	0.9	-6.3	102.7	0.95
